Active and inactive are the calls of the source. No cut-off for these calls is given here.
Tests used:
[1] = molecular target: RAC-beta serine/threonine-protein kinase (Homo sapiens) (UniProt P31751); test: Inhibition of human PKBb assessed as remaining activity at 10 uM in presence of ATP by radiometric kinase assay relative to control
[2] = molecular target: Eukaryotic elongation factor 2 kinase (Homo sapiens) (UniProt O00418); test: Inhibition of human EF2K assessed as remaining activity at 10 uM in presence of ATP by radiometric kinase assay relative to control
[3] = molecular target: Glycogen synthase kinase-3 beta (Homo sapiens) (UniProt P49841); test: Inhibition of human GSK3b assessed as remaining activity at 10 uM in presence of ATP by radiometric kinase assay relative to control
[4] = AUC (0 to infinity) in BALB/C mouse spleen at 10 mg/kg, po by LC/MS-MS analysis; format: ADME, organism-based
[5] = molecular target: Dual specificity protein kinase CLK2 (Homo sapiens, UniProt P49760); test: Inhibition of human CLK2 by FRET based Z-LYTE kinase assay
Sequence of Dual specificity protein kinase CLK2 (P49760 whole entry): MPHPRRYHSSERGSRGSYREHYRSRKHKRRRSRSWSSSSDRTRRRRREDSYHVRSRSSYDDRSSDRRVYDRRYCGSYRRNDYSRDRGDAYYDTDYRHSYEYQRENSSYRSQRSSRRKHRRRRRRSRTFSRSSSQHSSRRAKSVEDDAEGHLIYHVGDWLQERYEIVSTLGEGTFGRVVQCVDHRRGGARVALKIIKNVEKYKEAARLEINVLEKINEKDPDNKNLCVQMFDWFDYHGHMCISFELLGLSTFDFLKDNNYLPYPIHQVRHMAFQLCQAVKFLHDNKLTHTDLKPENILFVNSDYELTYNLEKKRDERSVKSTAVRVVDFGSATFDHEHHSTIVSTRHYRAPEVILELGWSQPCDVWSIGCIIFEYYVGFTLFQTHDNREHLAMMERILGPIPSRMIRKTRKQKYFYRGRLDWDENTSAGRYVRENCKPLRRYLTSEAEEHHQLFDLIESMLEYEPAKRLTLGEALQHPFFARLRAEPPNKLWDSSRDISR

[6] = Toxicity in Emu-Myc driven transgenic mouse transplant model of B-cell lymphoma assessed as reduction in weight of lung at 150 mg/kg, po administered for 9 days; format: organism-based; conditions: in vivo, 216 h, time 9 day
[7] = molecular target: Serine/threonine-protein kinase D1 (Homo sapiens, UniProt Q15139); test: Inhibition of PRKD1 (unknown origin) by 33P radiometric kinase assay
[8] = molecular target: Maternal embryonic leucine zipper kinase (Homo sapiens) (UniProt Q14680); test: Inhibition of human MELK assessed as remaining activity at 10 uM in presence of ATP by radiometric kinase assay relative to control
[9] = molecular target: Interleukin-1 receptor-associated kinase 4 (Homo sapiens) (UniProt Q9NWZ3); test: Inhibition of human IRAK4 assessed as remaining activity at 10 uM in presence of ATP by radiometric kinase assay relative to control
[10] = molecular target: Ribosomal protein S6 kinase beta-1 (Homo sapiens) (UniProt P23443); test: Inhibition of human S6K1 assessed as remaining activity at 10 uM in presence of ATP by radiometric kinase assay relative to control
Sequence of Ribosomal protein S6 kinase beta-1 (Homo sapiens) (P23443 whole entry, looked up): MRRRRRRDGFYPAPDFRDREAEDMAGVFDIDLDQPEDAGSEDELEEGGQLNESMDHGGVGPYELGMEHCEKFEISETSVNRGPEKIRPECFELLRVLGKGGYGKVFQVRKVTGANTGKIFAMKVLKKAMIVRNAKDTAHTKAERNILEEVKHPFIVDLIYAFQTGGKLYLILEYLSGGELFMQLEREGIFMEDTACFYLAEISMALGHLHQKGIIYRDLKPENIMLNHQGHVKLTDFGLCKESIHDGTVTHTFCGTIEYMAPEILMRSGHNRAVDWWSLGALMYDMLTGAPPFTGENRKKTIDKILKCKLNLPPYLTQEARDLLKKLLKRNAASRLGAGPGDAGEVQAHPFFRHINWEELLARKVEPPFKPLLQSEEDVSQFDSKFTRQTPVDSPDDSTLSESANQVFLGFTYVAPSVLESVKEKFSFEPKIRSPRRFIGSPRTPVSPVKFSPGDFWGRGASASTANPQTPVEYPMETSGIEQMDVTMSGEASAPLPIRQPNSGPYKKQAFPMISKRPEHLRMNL

[11] = molecular target: Mitogen-activated protein kinase 9 (Homo sapiens) (UniProt P45984); test: Inhibition of human JNK2 assessed as remaining activity at 10 uM in presence of ATP by radiometric kinase assay relative to control
[12] = molecular target: Calcium/calmodulin-dependent protein kinase kinase 2 (Homo sapiens) (UniProt Q96RR4); test: Inhibition of human CAMKKb assessed as remaining activity at 10 uM in presence of ATP by radiometric kinase assay relative to control
Sequence of Calcium/calmodulin-dependent protein kinase kinase 2 (Homo sapiens) (Q96RR4 2-588 limits assumed): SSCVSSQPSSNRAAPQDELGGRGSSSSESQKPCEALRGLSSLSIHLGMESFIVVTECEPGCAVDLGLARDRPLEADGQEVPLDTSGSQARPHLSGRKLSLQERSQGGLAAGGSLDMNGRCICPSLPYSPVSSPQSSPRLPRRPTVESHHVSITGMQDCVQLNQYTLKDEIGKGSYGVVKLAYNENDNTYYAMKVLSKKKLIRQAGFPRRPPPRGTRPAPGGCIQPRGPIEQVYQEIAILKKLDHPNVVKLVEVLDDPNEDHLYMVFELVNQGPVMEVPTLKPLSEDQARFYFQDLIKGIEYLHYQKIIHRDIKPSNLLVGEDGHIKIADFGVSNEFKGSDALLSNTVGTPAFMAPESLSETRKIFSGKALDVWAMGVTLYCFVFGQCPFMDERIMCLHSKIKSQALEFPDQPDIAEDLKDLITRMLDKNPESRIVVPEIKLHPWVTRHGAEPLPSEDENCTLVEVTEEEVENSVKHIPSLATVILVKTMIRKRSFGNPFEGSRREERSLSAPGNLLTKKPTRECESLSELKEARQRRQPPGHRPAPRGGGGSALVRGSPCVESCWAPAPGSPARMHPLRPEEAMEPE

[13] = molecular target: Calcium/calmodulin-dependent protein kinase type 1 (Homo sapiens) (UniProt Q14012); test: Inhibition of human CAMK1 assessed as remaining activity at 10 uM in presence of ATP by radiometric kinase assay relative to control
[14] = molecular target: MAP/microtubule affinity-regulating kinase 3 (Homo sapiens, UniProt P27448); test: Inhibition of human MARK3 assessed as remaining activity at 10 uM in presence of ATP by radiometric kinase assay relative to control
HT-29 [15] = test: Induction of cell cycle arrest in human HT-29 cells assessed as accumulation of cells at G0/G1 phase at 0.5 uM incubated for 24 hrs by BrdU and PI staining based flow cytometry analysis; format: functional
Method in brief: (§1)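 HT29 cells exposed for 24h, stained with bromodeoxyuridine and propidium iodide, and cell-cycle distribution measured by flow cytometry.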

[16] = molecular target: Tyrosine-protein kinase ABL1 (Homo sapiens) (UniProt P00519); test: Inhibition of human ABL assessed as remaining activity at 10 uM in presence of ATP by radiometric kinase assay relative to control
[17] = molecular target: Mitogen-activated protein kinase kinase kinase 5 (Homo sapiens) (UniProt Q99683); test: Inhibition of human ASK1 assessed as remaining activity at 10 uM in presence of ATP by radiometric kinase assay relative to control
[18] = Toxicity in Emu-Myc driven transgenic mouse transplant model of B-cell lymphoma assessed as change in body temperature at 150 mg/kg, po administered for 9 days; format: organism-based; conditions: in vivo, 216 h, time 9 day
HT-29 [19] = test: Induction of cell cycle arrest in human HT-29 cells assessed as accumulation of cells at S phase at 0.5 uM incubated for 24 hrs by BrdU and PI staining based flow cytometry analysis; format: functional; method in brief: as §1
Mus musculus = test: In vivo inhibition of CHK1 in CRTac:Ncr-Fox1 athymic mouse xenografted with human Calu-6 cells assessed as inhibition of CHK1 phosphorylation on S296 at 150 mg/kg, po in presence of gemcitabine and carboplatin by ELISA analysis; format: functional, organism-based
[20] = molecular target: Ribosomal protein S6 kinase alpha-3 (Homo sapiens, UniProt P51812); test: Inhibition of human RSK2 by FRET based Z-LYTE kinase assay
[21] = molecular target: Protein-tyrosine kinase 6 (Homo sapiens) (UniProt Q13882); test: Inhibition of human BRK assessed as remaining activity at 10 uM in presence of ATP by radiometric kinase assay relative to control
[22] = molecular target: Vascular endothelial growth factor receptor 1 (Homo sapiens, UniProt P17948); test: Inhibition of VEGFR1 (unknown origin) by FRET based Z-LYTE kinase assay
Sequence of Vascular endothelial growth factor receptor 1 (P17948 whole entry): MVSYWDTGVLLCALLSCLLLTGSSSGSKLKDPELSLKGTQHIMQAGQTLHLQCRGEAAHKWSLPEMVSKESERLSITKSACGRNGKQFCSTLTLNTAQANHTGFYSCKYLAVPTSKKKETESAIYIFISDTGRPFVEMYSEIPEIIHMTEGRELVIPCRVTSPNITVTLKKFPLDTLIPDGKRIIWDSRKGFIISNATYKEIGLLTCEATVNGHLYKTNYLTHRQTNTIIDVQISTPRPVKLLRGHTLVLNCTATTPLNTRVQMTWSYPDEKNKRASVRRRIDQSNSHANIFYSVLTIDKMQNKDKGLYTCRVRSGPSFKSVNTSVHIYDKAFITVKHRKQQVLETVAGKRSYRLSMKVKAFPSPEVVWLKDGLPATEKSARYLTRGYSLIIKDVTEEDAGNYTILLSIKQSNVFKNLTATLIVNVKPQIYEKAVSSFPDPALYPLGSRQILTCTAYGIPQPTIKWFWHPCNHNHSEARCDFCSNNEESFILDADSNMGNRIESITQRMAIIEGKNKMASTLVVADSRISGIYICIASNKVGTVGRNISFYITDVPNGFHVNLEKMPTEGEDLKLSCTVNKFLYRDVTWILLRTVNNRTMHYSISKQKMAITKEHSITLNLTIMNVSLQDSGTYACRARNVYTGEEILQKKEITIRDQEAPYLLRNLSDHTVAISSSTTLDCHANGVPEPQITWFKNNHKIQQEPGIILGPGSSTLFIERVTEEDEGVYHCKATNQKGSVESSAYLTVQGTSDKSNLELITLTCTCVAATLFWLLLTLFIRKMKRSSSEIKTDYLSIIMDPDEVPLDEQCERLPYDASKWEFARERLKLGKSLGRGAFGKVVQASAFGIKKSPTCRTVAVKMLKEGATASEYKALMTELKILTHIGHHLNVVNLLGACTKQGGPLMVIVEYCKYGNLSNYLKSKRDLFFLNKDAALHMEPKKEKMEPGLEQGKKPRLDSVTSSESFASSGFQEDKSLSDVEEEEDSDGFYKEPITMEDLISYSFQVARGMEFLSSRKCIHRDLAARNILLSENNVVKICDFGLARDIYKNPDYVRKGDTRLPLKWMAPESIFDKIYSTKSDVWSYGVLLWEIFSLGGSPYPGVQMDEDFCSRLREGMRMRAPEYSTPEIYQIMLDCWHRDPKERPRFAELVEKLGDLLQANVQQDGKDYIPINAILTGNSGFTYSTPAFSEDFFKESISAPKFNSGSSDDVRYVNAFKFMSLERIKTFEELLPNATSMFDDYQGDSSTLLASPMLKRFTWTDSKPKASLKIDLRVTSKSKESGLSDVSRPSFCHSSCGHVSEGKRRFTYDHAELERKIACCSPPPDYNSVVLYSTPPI

[23] = molecular target: Tyrosine-protein kinase ZAP-70 (Homo sapiens) (UniProt P43403); test: Inhibition of human ZAP70 assessed as remaining activity at 10 uM in presence of ATP by radiometric kinase assay relative to control
Sequence of Tyrosine-protein kinase ZAP-70 (Homo sapiens) (P43403 whole entry): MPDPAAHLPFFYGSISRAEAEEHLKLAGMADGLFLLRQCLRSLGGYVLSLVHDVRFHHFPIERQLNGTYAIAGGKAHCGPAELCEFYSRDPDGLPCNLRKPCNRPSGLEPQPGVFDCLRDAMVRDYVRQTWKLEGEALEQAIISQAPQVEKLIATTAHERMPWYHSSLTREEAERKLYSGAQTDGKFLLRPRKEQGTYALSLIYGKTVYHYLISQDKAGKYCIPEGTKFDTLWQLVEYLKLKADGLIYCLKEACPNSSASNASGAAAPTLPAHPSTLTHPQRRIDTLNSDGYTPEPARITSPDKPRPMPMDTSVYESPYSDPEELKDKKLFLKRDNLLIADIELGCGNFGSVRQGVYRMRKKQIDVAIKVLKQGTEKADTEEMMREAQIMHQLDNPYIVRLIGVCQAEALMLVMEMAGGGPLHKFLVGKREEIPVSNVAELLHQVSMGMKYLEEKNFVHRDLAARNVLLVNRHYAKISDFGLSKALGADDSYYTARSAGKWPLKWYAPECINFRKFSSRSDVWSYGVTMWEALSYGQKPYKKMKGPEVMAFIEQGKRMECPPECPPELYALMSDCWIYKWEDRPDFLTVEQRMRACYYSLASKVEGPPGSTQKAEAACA

SW-620 = test: Induction of apoptosis in human SW620 cells assessed as increased in cleaved PARP in presence of SN38 by Western blotting analysis; format: functional, cell-based
[24] = molecular target: Cyclin-dependent kinase 1 (Homo sapiens) (UniProt P06493); test: Inhibition of human CDK1 by DELFIA assay
HT-29 [25] = test: Induction of cell cycle arrest in human HT-29 cells assessed as decrease in accumulation of cells at G0/G1 phase at 1 to 5 uM incubated for 24 hrs by BrdU and PI staining based flow cytometry analysis; format: functional; conditions: dose 1-5 µM; method in brief: as §1
[26] = Toxicity in Emu-Myc driven transgenic mouse transplant model of B-cell lymphoma assessed as reduction in weight of the mesenteric lymph nodes at 150 mg/kg, po administered for 9 days; format: organism-based; conditions: in vivo, 216 h, time 9 day
[27] = molecular target: Ephrin type-B receptor 3 (Homo sapiens) (UniProt P54753); test: Inhibition of human EPH-B3 assessed as remaining activity at 10 uM in presence of ATP by radiometric kinase assay relative to control
Sequence of Ephrin type-B receptor 3 (Homo sapiens) (P54753 whole entry): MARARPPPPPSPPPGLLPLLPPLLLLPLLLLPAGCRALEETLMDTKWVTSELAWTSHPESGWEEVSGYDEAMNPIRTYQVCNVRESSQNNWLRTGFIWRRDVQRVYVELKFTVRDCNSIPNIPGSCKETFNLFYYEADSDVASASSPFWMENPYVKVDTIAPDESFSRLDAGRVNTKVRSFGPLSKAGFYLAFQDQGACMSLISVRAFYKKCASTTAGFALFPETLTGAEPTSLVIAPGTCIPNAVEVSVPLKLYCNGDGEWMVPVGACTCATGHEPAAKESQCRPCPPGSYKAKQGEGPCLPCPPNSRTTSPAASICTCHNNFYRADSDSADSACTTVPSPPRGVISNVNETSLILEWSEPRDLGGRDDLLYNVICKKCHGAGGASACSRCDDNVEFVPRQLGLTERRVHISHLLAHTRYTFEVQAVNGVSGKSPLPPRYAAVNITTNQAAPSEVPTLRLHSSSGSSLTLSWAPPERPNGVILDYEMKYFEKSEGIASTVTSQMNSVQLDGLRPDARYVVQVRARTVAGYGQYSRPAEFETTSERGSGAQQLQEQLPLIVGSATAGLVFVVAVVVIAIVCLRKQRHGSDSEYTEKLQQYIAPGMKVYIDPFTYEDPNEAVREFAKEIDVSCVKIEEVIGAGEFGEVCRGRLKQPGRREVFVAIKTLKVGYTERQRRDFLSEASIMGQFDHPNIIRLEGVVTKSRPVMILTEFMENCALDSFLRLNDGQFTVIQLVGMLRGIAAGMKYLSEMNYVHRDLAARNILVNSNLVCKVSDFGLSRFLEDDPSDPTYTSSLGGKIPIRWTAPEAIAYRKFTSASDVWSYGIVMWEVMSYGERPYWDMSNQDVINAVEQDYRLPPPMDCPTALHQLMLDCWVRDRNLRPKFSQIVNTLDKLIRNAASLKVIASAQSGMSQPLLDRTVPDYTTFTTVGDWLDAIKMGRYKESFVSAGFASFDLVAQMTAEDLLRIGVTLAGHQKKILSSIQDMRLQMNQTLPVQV

[28] = molecular target: Dual specificity tyrosine-phosphorylation-regulated kinase 1A (Homo sapiens) (UniProt Q13627); test: Inhibition of human DYRK1A assessed as remaining activity at 10 uM in presence of ATP by radiometric kinase assay relative to control
[29] = molecular target: Dual specificity mitogen-activated protein kinase kinase 1 (Homo sapiens) (UniProt Q02750); test: Inhibition of human MKK1 assessed as remaining activity at 10 uM in presence of ATP by radiometric kinase assay relative to control

Sequence of RAC-beta serine/threonine-protein kinase (Homo sapiens) (P31751 whole entry): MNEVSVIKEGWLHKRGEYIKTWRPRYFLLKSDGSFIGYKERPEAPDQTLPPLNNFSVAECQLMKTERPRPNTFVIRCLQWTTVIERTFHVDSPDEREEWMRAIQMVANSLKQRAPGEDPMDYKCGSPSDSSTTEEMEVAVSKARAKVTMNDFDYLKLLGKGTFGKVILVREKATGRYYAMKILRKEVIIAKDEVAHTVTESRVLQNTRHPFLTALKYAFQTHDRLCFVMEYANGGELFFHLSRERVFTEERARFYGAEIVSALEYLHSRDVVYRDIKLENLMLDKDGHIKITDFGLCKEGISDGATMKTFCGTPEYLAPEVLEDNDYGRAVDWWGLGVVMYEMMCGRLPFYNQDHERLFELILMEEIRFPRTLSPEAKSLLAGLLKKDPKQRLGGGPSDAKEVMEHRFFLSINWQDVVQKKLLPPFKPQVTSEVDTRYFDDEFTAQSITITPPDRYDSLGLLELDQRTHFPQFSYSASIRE

Question: Which Activity [1] does the source give for `N#Cc1cnc(Nc2cc(NC[C@H]3CNCCO3)c(C(F)(F)F)cn2)cn1` [SRA-737] here?
Answer: The Activity was 100%.

Question: And the Activity [2]?
Answer: The Activity was 98%.

Question: What about the Activity [3] of the same compound?
Answer: The Activity was 47%.

Question: What about the AUC(0-inf) [4] of the same compound?
Answer: Its AUC(0-inf) is 223 µM·h.

Question: What about the IC50 [5] of the same compound?
Answer: Its IC50 is 1.37 µM.

Question: And the Activity [6]?
Answer: The Activity was “Toxic”.

Question: What about the IC50 [7] of the same compound?
Answer: Its IC50 is 0.298 µM.

Question: And the Activity [8]?
Answer: The Activity was 37%.

Question: What about the Activity [9] of the same compound?
Answer: The Activity was 73%.

Question: What about the Activity [10] of the same compound?
Answer: The Activity was 52%.

Question: And the Activity [11]?
Answer: The Activity was 107%.

Question: And the Activity [12]?
Answer: The Activity was 73%.

Question: What about the Activity [13] of the same compound?
Answer: Its Activity is 69%.

Question: And the Activity [14]?
Answer: The Activity was 13%.

Question: What about the Activity (HT-29 [15]) of the same compound?
Answer: The Activity was “Active”.

Question: What about the Activity [16] of the same compound?
Answer: The Activity was 93%.

Question: And the Activity [17]?
Answer: Its Activity is 80%.

Question: And the Activity [18]?
Answer: The Activity was “Non-Toxic”.

Question: And the Activity (HT-29 [19])?
Answer: Its Activity is “Active”.

Question: What about the inhibition (Mus musculus) of the same compound?
Answer: The inhibition was “Active”.

Question: What about the IC50 [20] of the same compound?
Answer: Its IC50 is 0.361 µM.

Question: What about the Activity [21] of the same compound?
Answer: The Activity was 108%.

Question: What about the IC50 [22] of the same compound?
Answer: Its IC50 is 15.8 µM.

Question: What about the Activity [23] of the same compound?
Answer: Its Activity is 93%.

Question: And the Activity (SW-620)?
Answer: The Activity was “Active”.

Question: And the IC50 [24]?
Answer: Its IC50 is 2.44 µM.

Question: And the Activity (HT-29 [25])?
Answer: Its Activity is “Active”.

Question: And the Activity [26]?
Answer: Its Activity is “Toxic”.

Question: What about the Activity [27] of the same compound?
Answer: Its Activity is 93%.

Question: What about the Activity [28] of the same compound?
Answer: Its Activity is 41%.

Question: What about the Activity [29] of the same compound?
Answer: Its Activity is 68%.
